Results reported in PubChem BioAssay AID588418 (The Scripps Research Institute Molecular Screening Center, 2011).
The source made the active and inactive calls.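 How the source made its calls: active means IC50 at or below 1000 nM; inactive means IC50 above 1000 nM.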

Molecular target: Protein-arginine deiminase type-4 (Homo sapiens) (UniProt Q9UM07)
Test: recombinant human PAD4 inhibitors – biochemical, BAEE substrate, citrulline absorbance, 7-point 0-10 µM, late-stage follow-up (AID 588418)
Conditions: recombinant PAD4, BAEE citrulline colorimetric absorbance
Outline: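 Material: Recombinant PAD4 | Quantity: 0.2 µM PAD4 enzyme in the reaction | Signal: Colorimetric citrulline absorbance at 540 nm, diacetyl monoxime/thiosemicarbazide reagent | Incubation: 15 min pre-incubation and 15 min reaction, 37 °C | Medium: Tris-HCl pH 7.6, CaCl2, DTT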

Chain of Protein-arginine deiminase type-4 (Homo sapiens) (Q9UM07 whole entry, looked up): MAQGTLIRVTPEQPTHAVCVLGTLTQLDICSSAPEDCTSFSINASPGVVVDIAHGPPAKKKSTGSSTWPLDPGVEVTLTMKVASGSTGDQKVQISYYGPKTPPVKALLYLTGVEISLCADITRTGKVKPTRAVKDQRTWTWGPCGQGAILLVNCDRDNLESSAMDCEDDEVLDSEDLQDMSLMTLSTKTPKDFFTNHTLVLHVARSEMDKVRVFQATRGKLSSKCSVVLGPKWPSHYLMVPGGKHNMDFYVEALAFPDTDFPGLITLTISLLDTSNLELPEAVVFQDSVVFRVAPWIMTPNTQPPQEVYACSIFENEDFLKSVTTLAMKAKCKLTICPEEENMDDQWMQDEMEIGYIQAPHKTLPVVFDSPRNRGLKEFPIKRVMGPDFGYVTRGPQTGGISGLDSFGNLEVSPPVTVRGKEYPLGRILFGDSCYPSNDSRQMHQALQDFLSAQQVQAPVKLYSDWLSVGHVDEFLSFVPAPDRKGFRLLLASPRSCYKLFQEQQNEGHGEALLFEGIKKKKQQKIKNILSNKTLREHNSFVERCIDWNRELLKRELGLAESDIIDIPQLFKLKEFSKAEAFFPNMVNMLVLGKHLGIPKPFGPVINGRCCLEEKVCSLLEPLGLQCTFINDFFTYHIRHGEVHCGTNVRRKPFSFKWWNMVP

IC50: inactive
Compound: COC1=C(N)C(=O)c2ncccc2C1=O
